# In ChEMBL document CHEMBL3526143, “Pulmonary metabolism of resveratrol: in vitro and in vivo evidence” (Drug Metab Dispos, 2013):
# Experiments:
# [1] = Partial substrate inhibition in mouse lung S9 fractions treated with trans-resveratrol preincubated for 3 mins followed by PAPS addition measured after 60 mins by Eadie-Hofstee plot analysis; type: ADME
# In short: (§1)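 Sulfation uses pooled lung S9 (mouse 1 mg/ml, human 0.5 mg/ml final) with substrate at 0.01 µM–5 mM in 2% HP-β-CD, 5 mM MgCl2 and 10 mM potassium phosphate pH 6.5 at 37°C. After 3 min preincubation, 1 mM PAPS is added for 60 min, and the reaction is stopped with ascorbic acid and cold methanol. Triplicates are run, with a control lacking PAPS. Kinetics are fitted by nonlinear regression (partial substrate inhibition) after Eadie-Hofstee inspection.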
# [2] = Partial substrate inhibition in human lung S9 fractions treated with trans-resveratrol preincubated for 3 mins followed by PAPS addition measured after 60 mins by Eadie-Hofstee plot analysis; type: ADME; in short: as §1
# [3] = Plasma protein binding in mouse at 20 uM by equilibrium dialysis method; type: ADME, cell-free; details: read-out: PPB (converted)
# In short: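 Equilibrium dialysis uses 5K MWCO membranes on a rotator at 37°C under 10% CO2. Thawed mouse plasma is adjusted to pH 7.4, and each analyte is tested at 20 µM; n = 3.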
# [4] = Drug level in human lung microsomes treated with trans-resveratrol at 0.5 mM measured at 60 mins; type: ADME; details: 1 h, 500 µM
# In short: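 Pooled human lung microsomes at 0.1, 0.5 and 2.5 mg/ml final, with 0.5 mM substrate in 2% final HP-β-CD, are incubated with UDPGA cofactor for 60 min. Glucuronide is quantified by LC-MS/MS, with an LOQ of 10 ng/ml.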
# [5] = Partial substrate inhibition in mouse lung S9 fractions treated with trans-resveratrol preincubated for 3 mins followed by UDPGA addition measured after 60 mins by Eadie-Hofstee plot analysis; type: ADME
# In short: (§2)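 Pooled mouse lung S9 (0.5 mg/ml final) is incubated with substrate at 0.01 µM–5 mM in 2% final HP-β-CD, alamethicin 10 µg/ml, 5 mM MgCl2 and Tris-HCl 100 mM pH 7.4 at 37°C. The reaction is started with 5 mM UDPGA and stopped at 60 min with ascorbic acid and cold methanol. Triplicates are run, with a control lacking UDPGA. Data are screened on Eadie-Hofstee plots and fitted by nonlinear regression to a partial substrate inhibition model.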
# [6] = Volume of distribution at steady state in C57BL/6 mouse at 15 mg/kg, iv; type: ADME, organism-based; parameters: dose 15 mg/kg, route intravenous; details: in vivo, read-out: Vdss
# In short: (§3)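 Male C57BL/6 mice, 20–25 g, given a single IV dose of 15 mg/kg in 20% HP-β-CD in saline. Blood (20 µl) is drawn serially through a carotid artery cannula at 2.5–600 min, and plasma is assayed by LC-MS/MS. Noncompartmental analysis gives AUC by the linear trapezoidal rule, CL = dose/AUC0-inf, Vss = CL × MRT0-inf and t1/2 = 0.693/λ; n = 5.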
# [7] = Drug metabolism in mouse lung S9 fractions assessed as trans-resveratrol-3-O-glucuronide formation preincubated for 3 mins followed by UDPGA addition measured after 60 mins by Eadie-Hofstee plot analysis; type: ADME, tissue-based; details: s9, 1 h; in short: as §2
# [8] = Drug metabolism in human lung S9 fractions assessed as trans-resveratrol-3-sulfate formation preincubated for 3 mins followed by PAPS addition measured after 60 mins by Eadie-Hofstee plot analysis; type: ADME, tissue-based; details: s9, 1 h; in short: as §1
# [9] = Drug metabolism in mouse lung S9 fractions assessed as trans-resveratrol-3-sulfate formation preincubated for 3 mins followed by PAPS addition measured after 60 mins by Eadie-Hofstee plot analysis; type: ADME, tissue-based; details: s9, 1 h; in short: as §1
# [10] = Bioavailability in C57BL/6 mouse at 15 mg/kg, iv; type: ADME, organism-based; details: in vivo
# [11] = AUC (0 to infinity) in C57BL/6 mouse at 15 mg/kg, iv; type: ADME, organism-based; parameters: time infinity, dose 15 mg/kg, route intravenous; details: plasma; in short: as §3
# [12] = Clearance in C57BL/6 mouse at 15 mg/kg, iv; type: ADME, organism-based; parameters: dose 15 mg/kg, route intravenous; details: in vivo; in short: as §3
# [13] = Terminal half life in C57BL/6 mouse at 15 mg/kg, iv; type: ADME, organism-based; parameters: dose 15 mg/kg, route intravenous; details: in vivo, read-out: beta t1/2; in short: as §3
Structure (SMILES),Ki [1] [mM],Ki [2] [mM],fraction unbound at 20 µM [3],Drug metabolism [4] [ng/mL],Ki [5] [mM],Vd [6] [L/kg],Km [7] [µM],Vmax [7] [pmol/min/mg],Km [8] [µM],Vmax [8] [pmol/min/mg],Km [9] [µM],Vmax [9] [pmol/min/mg],bioavailability [10] [%],AUC(0-inf) [11] [µM·h],clearance [12] [L/h/kg],half-life [13] [h]
O=S(=O)(O)Oc1cc(O)cc(/C=C/c2ccc(O)cc2)c1,2.02,23.2,0.128,–,–,–,–,–,–,–,–,–,–,–,–,–
O=C(O)[C@H]1O[C@@H](Oc2cc(O)cc(/C=C/c3ccc(O)cc3)c2)[C@H](O)[C@@H](O)[C@@H]1O,–,–,0.333,< 10,6.63,–,–,–,–,–,–,–,–,–,–,–
Oc1ccc(/C=C/c2cc(O)cc(O)c2)cc1 [RESVERATROL],–,–,0.0805,–,–,34.9,7.34,324.4,4.45,16.15,2.69,7.05,49.9,4.92,16.8,1.69
